Source: ChEMBL document CHEMBL5321214, “Targeting the multifaceted neurotoxicity of Alzheimer's disease by tailored functionalisation of the curcumin scaffold” (Eur J Med Chem, 2023)
Active and inactive are the calls of the source. No cut-off for these calls is given here.

Tests used:
[1] = test system: SH-SY5Y; experiment: Cytotoxicity against human SH-SY5Y cells assessed as decrease in cell viability at >2.5 uM incubated for 24 hrs by MTT assay; format: toxicity, cell-based
Summary of the method: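 SH-SY5Y, 2×10^4 cells/well, grown 24 h then exposed 24 h (1.25–40 μM) at 37 °C, 5% CO2. MTT 0.5 mg/mL in HBSS for 2 h, washed, formazan dissolved in isopropanol, read at 570 nm (reference 690 nm).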

[2] = test system: Microglia; experiment: Cytotoxicity against Sprague-Dawley rat microglial cells assessed as decrease in cell viability at 5 uM incubated for 24 hrs by MTT assay; format: toxicity, cell-based
Summary of the method: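 Primary rat microglia, 6×10^4 cells/well, switched to serum-free medium 1 h before 24 h exposure (1–20 μM, DMSO ≤0.1%). MTT 0.18 mg/mL for 4 h at 37 °C, formazan dissolved in DMSO, absorbance 570 nm (reference 630 nm). Vehicle-treated cells = 100% viability.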

[3] = test system: Drosophila; experiment: Downregulation of Nrf2 transcript expression in Spastin Drosophila (Tubulin/Gal4 RNAi DSpast) neurodegenerative model at 10 uM flies raised in compound-enriched food by real-time PCR analysis; format: functional
Summary of the method: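 Total RNA from 5 third-instar Spastin-RNAi larvae raised on standard or compound-enriched food; Tubulin-Gal4/+ as control line. One-step SYBR RT-qPCR normalised to Rp49 by the 2^−ΔΔCt method. n = 3 experiments; one-way ANOVA, Tukey's test.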

[4] = Toxicity against Drosophila W1118 assessed as proportion of eclosed-flies at 30 uM measured after 72 hrs
[5] = Toxicity against Drosophila W1118 assessed as proportion of eclosed-flies at 10 uM measured after 72 hrs
[6] = test system: SH-SY5Y; experiment: Antioxidant activity in human SH-SY5Y cells assessed as increase in intracellular GSH level at 2.5 uM incubated for 24 hrs by […] fluorescence analysis; format: functional
Summary of the method: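 SH-SY5Y (2×10^4 cells/well) grown 24 h, then exposed to 2.5 μM for 24 h at 37 °C. Fluorescent probe added 30 min at 37 °C; read at ex 355/em 460 nm. GSH (μM) from a GSH standard curve. Mean ± SEM of three experiments; one-way ANOVA with Dunnett's test.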

[7] = test system: Microglia; experiment: Antiinflammatory activity against Sprague-Dawley rat microglial cells assessed as downregulation of NLRP3 mRNA expression at 2.5 uM pretreated with compound for 1 hr followed by LPS stimulation for 6 hrs by real-time PCR analysis; format: functional, cell-based; settings: time 7.0 hrs
Summary of the method: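 Primary cortical microglia (postnatal day 1 rat pups, shaken off mixed glial cultures, ~97% Iba1-positive). Compound (DMSO ≤0.1%) for 1 h, then 100 ng/mL ultra-pure E. coli LPS for 6 h. QIAzol RNA extraction, SuperScript IV reverse transcription, real-time PCR. Mean ± SEM, n = 3 in triplicate; one-way ANOVA, Holm-Sidak test.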

CCCCn1cc(C/C(C(=O)/C=C/c2ccc(OC)cc2)=C(O)\C=C\c2ccc(OC)cc2)nn1
Activity [1]: Toxic | Activity [2]: Toxic | inhibition [3]: Active | Activity [4]: 85.461% | Activity [5]: 93.831% | Activity [6]: 40% | Activity [7]: Active
